# Publication PMC10376460 (European Journal of Endocrinology, 2023)
# Values joined by “and” are separate entries in the source; they are usually repeats but may differ in a detail not shown here. Equal entries are not always repeated. “Also recorded” adds a separate entry of the source.
# Assays:
# [1] = test system: AKR1C2; conditions: concentrations up to 10 µM; cited from earlier work
# [2] = target: T1, human AKR1C3 (Homo sapiens, UniProt P42330); test: Biochemical enzyme assay: coumberol formation from coumberone; conditions: read-out: IC50, inhibition of human AKR1C3 activity; coumberone 0.3 µmol/L (Km)
# T1 sequence (P42330 1-323): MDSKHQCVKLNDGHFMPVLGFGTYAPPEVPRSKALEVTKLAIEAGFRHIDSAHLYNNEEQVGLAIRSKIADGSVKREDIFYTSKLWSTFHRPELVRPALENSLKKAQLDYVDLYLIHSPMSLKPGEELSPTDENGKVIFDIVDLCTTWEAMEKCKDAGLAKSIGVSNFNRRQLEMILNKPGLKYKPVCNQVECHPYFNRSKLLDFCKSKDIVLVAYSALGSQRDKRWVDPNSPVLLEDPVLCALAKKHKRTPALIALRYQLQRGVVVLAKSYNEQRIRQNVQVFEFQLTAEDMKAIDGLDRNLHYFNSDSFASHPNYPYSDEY
# [3] = test system: AKR1C4; conditions: concentrations up to 10 µM; cited from earlier work
# [4] = test system: postmenopausal women; test: Steroid assay; type: in vivo, human; conditions: 30 mg QD to 60 mg BID for 14 days
# How it was run: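 Postmenopausal women received test compound QD or BID, or placebo, for 14 days with 5-day follow-up. A commercial validated multiplex LC-MS/MS kit quantified 17 serum steroids at 0-48 h after dosing on day −1, day 1 and day 14, plus predose samples. Fold change was the ratio to the last pre-dose value of the period. Values below LLOQ were excluded.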
# [5] = test system: postmenopausal women; test: Safety assessments; type: in vivo, human
# How it was run: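 Safety covered adverse event reports, vital signs, ECGs, hematology, serum chemistry including liver function tests (transaminases, alkaline phosphatase) and urinalysis. Total serum bilirubin was followed during and after dosing against an ULN of 1.23 mg/dL. Placebo recipients were pooled, with descriptive statistics.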
# [6] = Plasma pharmacokinetics, part A; type: in vivo, human
# How it was run: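 Postmenopausal women, randomized, double-blind, placebo-controlled (7 active, 2 placebo per step). A single dose was given, then after a 14-28 day washout 3, 30 or 90 mg QD or 60 mg BID for 14 days. Plasma parent and metabolite M-7 were sampled predose to 336 h, plus periodic predose troughs. Noncompartmental parameters, accumulation and linearity indices were derived, and steady state was judged from mean Ctrough.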
# [7] = test system: premenopausal women; test: Steroid assay; type: in vivo, human
# How it was run: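 Premenopausal women, pretreatment cycle versus 28-day treatment with 60 mg QD or BID. A validated multiplex LC-MS/MS kit measured 17 serum steroids at 3- to 4-day visits, E3G-triggered visits, first bleeding days and end of treatment. LH-peak-adjusted AUCs were taken from day −5 to +10 per cycle. Cycles were compared with 90% CI and Bonferroni–Holm-adjusted P values, and values below LLOQ were excluded.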
# [8] = test system: healthy premenopausal and postmenopausal women; test: Eicosanoid; type: in vivo, human; conditions: systemic measurements
# How it was run: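 Plasma from postmenopausal (part A) and premenopausal (part B) women on the test compound. Eicosanoids, including prostaglandins, and polyunsaturated fatty acids were measured together by a published LC-MS/MS method. Part B sampling was at 3- to 4-day visits.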
# [9] = Plasma pharmacokinetics, part B; type: in vivo, human; conditions: premenopausal women
# How it was run: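 Premenopausal women received open-label oral test compound 60 mg QD or BID for 28 days. Plasma parent and metabolite M-7 concentrations were measured. Standard noncompartmental multiple-dose PK parameters were calculated from concentration-time data.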
# [10] = test system: AKR1C1; conditions: concentrations up to 10 µM; cited from earlier work
# [11] = test system: premenopausal women with endometriosis; conditions: phase 2 study; cited from earlier work
# [12] = test system: premenopausal women; test: Ovarian function assessment; type: in vivo, human; conditions: 60 mg QD or BID 28 d
# How it was run: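 Open-label, intraindividual comparison in 18 premenopausal women: a pretreatment cycle, then oral test compound 60 mg QD or BID for 28 days. Assessments were transvaginal ultrasound (follicle diameter, endometrial thickness), Hoogland scoring of ovarian activity, and a bleeding pattern from daily self-rated maximum bleeding intensity. FSH and LH were sampled at 3- to 4-day visits, with extra visits on urinary E3G rises.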
# [13] = test system: organic anion transporting polypeptide (OATP) 1B1/3 transporters; conditions: in vitro; cited from earlier work
# [14] = LH-peak-adjusted AUC, 60 mg once or twice daily 28 d
# [15] = serum, LH-peak-adjusted (day −5 to +10), 60 mg once or twice daily 28 d
# [16] = treatment vs pretreatment cycle, 60 mg once or twice daily 28 d
structure (smiles),measurement,setting,value
CN(CCC(=O)O)C(=O)c1ccc2c(c1)CC[C@@H]1[C@@H]2CC[C@]2(C)C(c3cncc(F)c3)=CC[C@@H]12 [BAY1128688],inhibition of AKR1C2,[1],no inhibition
same,IC50,[2],1.4 nM
same,inhibition of AKR1C4,[3],no inhibition
same,serum concentrations of androsterone,[4],increased in a dose-dependent manner
same,"individual maximum increase in total serum bilirubin, fold ULN","[5]; 60 mg BID, day 13",around 1.2 fold ULN
same,"individual maximum increase in total serum bilirubin, fold ULN","[5]; 90 mg QD, day 6",around 2.3 fold ULN
same,overall safety and tolerability,"[5]; 2 or 4 weeks of treatment, healthy female participants",safe and well tolerated
same,"increases in serum bilirubin, fold above the ULN",[5]; all participants except two,below 1.50 fold
same,changes in liver enzymes (transaminases; alkaline phosphatase),"[5]; any of the participants, parts A and B",no concomitant changes
same,RAAUC (accumulation ratio),"[6]; 60 mg BID, geometric mean/%CV",2.32
same,time until PK steady-state conditions were reached (mean Ctrough),[6]; all dose groups,4 to 8 days
same,changes in serum E2 (17β-estradiol) concentrations,[7]; 60 mg QD or BID 28 d,no concomitant changes; also recorded: no systematic changes
same,changes in serum progesterone concentrations,[7]; 60 mg QD or BID 28 d,no concomitant changes; also recorded: no systematic changes
same,"serum testosterone, treatment cycle vs pretreatment cycle",[7]; 60 mg QD or BID 28 d,slightly decrease
same,"11-Deoxycorticosterone: X-fold change from baseline, mean",[7]; [14],0.88
same,"11-Deoxycorticosterone: X-fold change from baseline, median",[7]; [14],0.87
same,"11-Deoxycortisol: X-fold change from baseline, mean",[7]; [14],0.85
same,"11-Deoxycortisol: X-fold change from baseline, median",[7]; [14],0.79
same,"17alpha-Hydroxyprogesterone: X-fold change from baseline, mean",[7]; [14],0.88
same,"17alpha-Hydroxyprogesterone: X-fold change from baseline, median",[7]; [14],0.87
same,"Aldosterone: X-fold change from baseline, mean",[7]; [14],1.05
same,"Aldosterone: X-fold change from baseline, median",[7]; [14],0.94
same,"Androstenedione: X-fold change from baseline, mean",[7]; [14],0.99
same,"Androstenedione: X-fold change from baseline, median",[7]; [14],0.98
same,"Androsterone: X-fold change from baseline, mean",[7]; [14],2.95
same,"Androsterone: X-fold change from baseline, median",[7]; [14],2.42
same,"Corticosterone: X-fold change from baseline, mean",[7]; [14],0.98
same,"Corticosterone: X-fold change from baseline, median",[7]; [14],0.95
same,"Cortisol: X-fold change from baseline, mean",[7]; [14],0.95
same,"Cortisol: X-fold change from baseline, median",[7]; [14],0.92
same,"Cortisone: X-fold change from baseline, mean",[7]; [14],0.94
same,"Cortisone: X-fold change from baseline, median",[7]; [14],0.92
same,"Dehydroepiandrosterone sulfate: X-fold change from baseline, mean",[7]; [14],1.11
same,"Dehydroepiandrosterone sulfate: X-fold change from baseline, median",[7]; [14],1.12
same,"Dehydroepiandrosterone: X-fold change from baseline, mean",[7]; [14],0.83
same,"Dehydroepiandrosterone: X-fold change from baseline, median",[7]; [14],0.78
same,"Dihydrotestosterone: X-fold change from baseline, mean",[7]; [14],1.52
same,"Dihydrotestosterone: X-fold change from baseline, median",[7]; [14],1.53
same,"Estradiol: X-fold change from baseline, mean",[7]; [14],1.06
same,"Estradiol: X-fold change from baseline, median",[7]; [14],1.12
same,"Estrone: X-fold change from baseline, mean",[7]; [14],1.05
same,"Estrone: X-fold change from baseline, median",[7]; [14],1.08
same,"Etiocholanolone: X-fold change from baseline, mean",[7]; [14],1.96
same,"Etiocholanolone: X-fold change from baseline, median",[7]; [14],1.70
same,"Progesterone: X-fold change from baseline, mean",[7]; [14],0.84
same,"Progesterone: X-fold change from baseline, median",[7]; [14],0.90
same,"Testosterone: X-fold change from baseline, mean",[7]; [14],0.86
same,"Testosterone: X-fold change from baseline, median",[7]; [14],0.87
same,11-Deoxycorticosterone: Treatment period AUC,[7]; [15],1.61 nmol/day
same,11-Deoxycortisol: Treatment period AUC,[7]; [15],4.84 nmol/day
same,17alpha-Hydroxyprogesterone: Treatment period AUC,[7]; [15],42.5 nmol/day
same,Aldosterone: Treatment period AUC,[7]; [15],3.17 nmol/day
same,Androstenedione: Treatment period AUC,[7]; [15],51.1 nmol/day
same,Androsterone: Treatment period AUC,[7]; [15],20.6 nmol/day
same,Corticosterone: Treatment period AUC,[7]; [15],90.6 nmol/day
same,Cortisol: Treatment period AUC,[7]; [15],4102 nmol/day
same,Cortisone: Treatment period AUC,[7]; [15],859 nmol/day
same,Dehydroepiandrosterone sulfate: Treatment period AUC,[7]; [15],69 510 nmol/d
same,Dehydroepiandrosterone: Treatment period AUC,[7]; [15],130 nmol/day
same,Dihydrotestosterone: Treatment period AUC,[7]; [15],10.2 nmol/day
same,Estradiol: Treatment period AUC,[7]; [15],7.29 nmol/day
same,Estrone: Treatment period AUC,[7]; [15],4.02 nmol/day
same,Etiocholanolone: Treatment period AUC,[7]; [15],7.01 nmol/day
same,Progesterone: Treatment period AUC,[7]; [15],213 nmol/day
same,Testosterone: Treatment period AUC,[7]; [15],9.45 nmol/day
same,"androsterone on-treatment value, maximum","[7]; serum, 60 mg QD or BID",6.36 nmol/L
same,11-Deoxycorticosterone: AUC difference (mixed linear model),[7]; [16],-0.308 nmol/day
same,11-Deoxycortisol: AUC difference (mixed linear model),[7]; [16],-0.953 nmol/day
same,17alpha-Hydroxyprogesterone: AUC difference (mixed linear model),[7]; [16],-5.20 nmol/day
same,Aldosterone: AUC difference (mixed linear model),[7]; [16],0.0041 nmol/day
same,Androstenedione: AUC difference (mixed linear model),[7]; [16],-0.312 nmol/day
same,Androsterone: AUC difference (mixed linear model),[7]; [16],13.5 nmol/day
same,Corticosterone: AUC difference (mixed linear model),[7]; [16],-17.7 nmol/day
same,Cortisol: AUC difference (mixed linear model),[7]; [16],-407 nmol/day
same,Cortisone: AUC difference (mixed linear model),[7]; [16],-55.6 nmol/day
same,Dehydroepiandrosterone sulfate: AUC difference (mixed linear model),[7]; [16],9524 nmol/day
same,Dehydroepiandrosterone: AUC difference (mixed linear model),[7]; [16],-23.3 nmol/day
same,Dihydrotestosterone: AUC difference (mixed linear model),[7]; [16],3.49 nmol/day
same,Estradiol: AUC difference (mixed linear model),[7]; [16],0.343 nmol/day
same,Estrone: AUC difference (mixed linear model),[7]; [16],0.139 nmol/day
same,Etiocholanolone: AUC difference (mixed linear model),[7]; [16],3.47 nmol/day
same,Progesterone: AUC difference (mixed linear model),[7]; [16],-50.6 nmol/day
same,Testosterone: AUC difference (mixed linear model),[7]; [16],-1.43 nmol/day
same,impact on prostaglandins investigated,[8],no obvious impact
same,multiple-dose PK parameters compared with postmenopausal women,[9],Largely similar
same,inhibition of AKR1C1,[10],no inhibition
same,finding that terminated development,[11],hepatotoxicity
same,menstrual cyclicity and ovarian function,[12],not altered
same,participants with Hoogland score of 6 (normal ovulation) in treatment cycle,[12],14 of 18 and 14/18
same,inhibition of OATP 1B1/3 transporters,[13],inhibitor
